# An excerpt weighted towards active compounds, which were near 4.6% of everything screened.
# CHO parental Ca – counter-screen: ATP calcium response change in parental CHO cells; parental CHO-K1, ATP-induced calcium, Fluo-8 fluorescence; inhibition, % at 5.6 µM; 330,000 compounds, 0.63% hits;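 active = inhibition above that plate's mean sample inhibition plus 3 SD, cut at about 26% in these data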;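 also: 0% = ATP-challenged DMSO wells and 100% = DMSO wells without ATP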
#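 Material: Parental CHO cells | Reagent: ATP | Compound dosing: Single nominal dose of 5.6 µM per compound | Detection: Intracellular calcium via Fluo-8 no-wash fluorescent dye | Read-out: % inhibition of ATP-induced calcium mobilization | Benchmarks: Low control ATP plus DMSO, high control DMSO only | Replicates: Singlicate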
# TAAR1 antagonist – human TAAR1 antagonism; Q96RJ0; CHO RD-HGA16 TAAR1, Fluo-8 calcium fluorescence, antagonist; inhibition, % at 3 µM; 360,000 compounds, 1.5% hits;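 active = inhibition above a per-plate cutoff, the mean inhibition of test compounds on that plate plus 3 SD, cut at about 49% in these data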;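 also: 0% = DMSO plus EC80 beta-PEA response and 100% = DMSO alone without agonist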
# Target sequence (Q96RJ0 whole entry, looked up): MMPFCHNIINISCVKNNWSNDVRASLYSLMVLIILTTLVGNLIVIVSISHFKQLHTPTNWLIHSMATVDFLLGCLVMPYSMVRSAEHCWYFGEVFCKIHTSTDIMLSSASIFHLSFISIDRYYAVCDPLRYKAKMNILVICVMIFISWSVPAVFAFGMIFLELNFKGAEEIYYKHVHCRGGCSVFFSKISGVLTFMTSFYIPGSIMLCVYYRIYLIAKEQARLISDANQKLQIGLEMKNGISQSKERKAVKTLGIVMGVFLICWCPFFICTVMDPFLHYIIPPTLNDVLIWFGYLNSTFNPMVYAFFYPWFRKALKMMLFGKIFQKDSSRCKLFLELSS
#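 System: CHO RD-HGA16 cells bearing hTAAR1. Reagent: EC80 β-phenethylamine stimulus. Schedule: seeding 17-24 h prior, 75-min 37 °C, 30-min RT dye loading. Signal: Fluo-8 intracellular calcium dye fluorescence, real-time kinetic reads. Read-out: % inhibition from peak post-agonist over basal fluorescence ratio. Benchmarks: vehicle wells and EC80 agonist wells. Replicates: n of 1.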
# GPR7 antagonist – antagonists of human GPR7 (neuropeptides B/W receptor 1); AID 1861; P48145; GPR7-expressing cells, fluorescence antagonist assay; 290,000 compounds, 1.1% hits; inhibition, % at 4.4 µM; in the data active = inhibition above about 16%, passing the limit was not always enough;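 also: cells stimulated with the agonist NPW; 0% = agonist with vehicle and 100% = vehicle without agonist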
# Target sequence (P48145 whole entry, looked up): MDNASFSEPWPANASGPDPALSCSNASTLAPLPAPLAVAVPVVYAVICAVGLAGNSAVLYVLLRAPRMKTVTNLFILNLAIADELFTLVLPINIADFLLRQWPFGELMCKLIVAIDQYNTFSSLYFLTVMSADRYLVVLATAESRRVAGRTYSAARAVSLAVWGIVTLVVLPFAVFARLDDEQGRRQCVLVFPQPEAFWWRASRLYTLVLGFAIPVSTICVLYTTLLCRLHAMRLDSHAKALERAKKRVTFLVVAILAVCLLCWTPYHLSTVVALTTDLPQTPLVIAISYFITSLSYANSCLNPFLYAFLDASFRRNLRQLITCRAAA
# TAAR1 agonist – human TAAR1 agonism. 360,000 compounds, 0.99% hits. activation, % at 3 µM. Q96RJ0. CHO RD-HGA16 TAAR1, Fluo-8 calcium fluorescence; vehicle wells 0%, saturating PEA agonist 100%. AID 624467;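 active = activation above the mean activation of all test compounds in the run plus 3 SD, cut at about 38% in these data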
#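 System: CHO RD-HGA16 cells carrying human TAAR1 plus Gα16; Incubation: 17-24 h seeding, 75 min 37 °C dye, 30 min RT; Measured by: Fluo-8 fluorescence, 5 s baseline then 140 s kinetic read; Control set: DMSO and PEA EC100; Replication: single well for each compound.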
# OX1R antag-1 – human HCRTR1 antagonism; O43613; CHO/OX1R cells, Fluo-8 calcium fluorescence, orexin A; inhibition, % at 5 µM; 330,000 compounds, 0.43% hits;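 active = inhibition above its plate's threshold, mean inhibition of all tested compounds on the plate plus 3 SD, cut at about 37% in these data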;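 also: 0% = orexin A challenge wells and 100% = SB-334867-A antagonist wells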
# OX1R antag-2 – OX1R (human) antagonism; OX1R-expressing cells, FRET antagonist read-out; AID 485270; 330,000 compounds, 1.8% hits; inhibition, % at 6.6 µM; O43613; in the data active = inhibition mostly above about 38%, no sharp cut-off; inactive = mostly below about 40%;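 also: 0% = agonist challenge alone and 100% = reference antagonist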
# Active calls of the source: *; nt = not tested or not shown.
SMILES,CHO parental Ca,TAAR1 antagonist,GPR7 antagonist,TAAR1 agonist,OX1R antag-1,OX1R antag-2
CC(C)C[C@@H](CN1CCC[C@H]1CN1C(=O)C(=O)NC[C@@H]1Cc1ccc(O)cc1)N1C[C@H](Cc2ccccc2)N(CC2CCCCCC2)C(=O)C1=O,nt,11,nt,0,nt,nt
NS(=O)(=O)c1ccc(CCNC(=O)c2ccncc2)cc1,3,-3,-2,-1,-48,5
CCOC(=O)N1CCC(N2C(=O)c3ccccc3C2Nc2c(C)cccc2C)CC1 (stereo unspecified),-6,1,16*,-1,-38,4
CCCc1c(-c2ccccc2F)ncn1CCc1ccccc1OC,nt,38,nt,17,nt,nt
COCCn1c2nc(=O)n(-c3ccccc3)c(=O)c-2nc2ccccc21,nt,20,nt,59*,nt,nt
COc1cc(CN(CC(C)C)S(=O)(=O)c2ccccc2Br)cc(OC)c1,-20,10,nt,2,35,34*
O=C1NC[C@H](CCCCN2C[C@H](Cc3ccc(O)cc3)N(Cc3ccccc3)C(=O)C2=O)N(CC2CCCCC2)C1=O,nt,-15,nt,2,nt,nt
CCc1ccccc1NC(=O)CSc1nc(-c2ccccc2)nn1C(=O)c1cccc([N+](=O)[O-])c1,-22,nt,-6,nt,-17,42*
COc1cc(C(=O)Nc2cccc(NC(=O)c3cccs3)c2)cc(OC)c1OC,nt,51*,-17,12,nt,nt
C/C(=N\NC(=O)C1CC1)c1ccc(OC(F)F)cc1OC(F)F,-10,-7,-9,1,-24,14
CC12CCC(=O)N1C(C(=O)NNC(=O)COc1ccccc1F)CS2 (stereo unspecified),0,9,nt,-1,-14,5
CSCCC(C(=O)NC(C)(C)C)n1c(-c2ccc(C)cc2)nc2ccccc21 (stereo unspecified),nt,-21,nt,-3,nt,nt
COc1cc(CNCCc2ccccc2)cc(Cl)c1OCc1ccccc1,27,39,9,40*,-17,5
CCOc1cc(/C=C2\CCCc3c2nc2ccccc2c3C(=O)O)ccc1OC,29,15,-8,59*,32,133*
CC(C)c1ccc(/C=C2\SC(N3CCOCC3)=NC2=O)cc1,-17,-45,-5,3,-21,27
C=CCNCCCCOc1c(Cl)cc(C)cc1Br,-6,-6,-3,30,-16,16
Cc1nc2ccccc2c2c1CC(C(C)(Cl)Br)O2 (stereo unspecified),51*,-19,18,6,16,44
CCc1nnc(NS(=O)(=O)c2ccc(NC(=S)NC(=O)/C=C/c3ccccc3)cc2)s1,-18,13,1,-1,-16,15
COc1ccc(OCCn2c(=N)n(CCO)c3ccccc32)cc1,-15,8,-1,0,-8,11
CC(OC(=O)c1ccc2c(c1)S(=O)(=O)c1ccccc1C2=O)C(N)=O (stereo unspecified),-5,9,6,2,0,71*
CN(c1ccccc1)S(=O)(=O)c1cccc(NC(=O)Cn2cnc3ccccc3c2=O)c1,-16,9,-6,7,-18,34
CC(C)(C)NC(=O)C(c1ccc(C#N)cc1)n1c(=O)c(-c2cc3ccccc3[nH]2)nc2ccccc21 (stereo unspecified),nt,-19,nt,1,nt,nt
CCCCc1c(-c2ccccc2OC)ncn1Cc1ccc(OC)cc1,nt,20,nt,1,nt,nt
C[C@@H]1CN([C@H](C)CO)C(=O)c2cc(NC(=O)Nc3ccc(C(F)(F)F)cc3)ccc2O[C@H]1CN(C)Cc1ccc(Cl)c(Cl)c1,-13,-21,nt,2,-37,0
CC(C)Oc1ccc(C(=O)NCCCNC(=O)c2cccnc2)cc1,4,-21,-4,0,0,12
SMILES,CHO parental Ca,TAAR1 antagonist,GPR7 antagonist,TAAR1 agonist,OX1R antag-1,OX1R antag-2
Cc1ccc(S(=O)(=O)N2CCOCC2)cc1NC(=O)COC(=O)c1ccc(Br)o1,nt,-14,nt,3,nt,nt
Cc1ccc(C)c(N2CCN(C(=O)C3CCN(S(=O)(=O)c4cccc5nsnc45)CC3)CC2)c1,-4,54*,-12,14,-19,23
C/C(=N/NS(=O)(=O)c1ccc(C)cc1)c1c(O)c2ccccc2oc1=O,-10,-26,-8,5,-21,5
O=C(CN1CCC(NC(=O)c2ccco2)CC1)Nc1ccccc1C(F)(F)F,-19,4,-17,-2,-12,12
Cc1ccccc1Oc1ccc2c(c1)[C@@H]1C[C@H](N(C)C(=S)Nc3ccc(F)cc3)[C@H]([C@H](C)O)C(=O)N1CC2,nt,-45,nt,18,nt,nt
O=C(Nc1nc(-c2ccccc2)cs1)c1ccc2c(=O)n3c(nc2c1)CCCCC3,15,59*,-13,15,21,51*
CSCCC(NS(=O)(=O)c1ccc2c(c1)OCCO2)C(=O)N(C)Cc1ccccc1F (stereo unspecified),-18,55*,nt,31,-19,9
CCCNC(=O)c1cc(S(=O)(=O)N2CCC3(CC2)OCCO3)ccc1F,nt,-3,nt,3,nt,nt
CCOC(=O)C1CCCN(C(=S)Nc2cc(C)cc(C)c2)C1 (stereo unspecified),-3,46,0,50*,-3,12
O=C(CN1C(=O)C2C3C=CC(C3)C2C1=O)OCC(=O)c1ccc([N+](=O)[O-])cc1 (stereo unspecified),2,1,5,-2,-16,58*
O=c1[nH]cnc2scc(-c3ccc(-c4ccccc4)cc3)c12,-1,50*,-8,10,-2,28
O=c1[nH][nH]c(=O)c2c1[nH]c(=S)n2Cc1ccccc1,nt,-11,nt,1,nt,nt
O=C(CC1SC(=Nc2ccccc2)N(CCCO)C1=O)Nc1ccc(Cl)cc1 (stereo unspecified),66*,nt,7,nt,77*,11
CCOC(=O)Cc1csc(SCC(=O)Nc2cc(Cl)ccc2Oc2ccccc2)n1,62*,88*,6,17,61*,54
N=c1c(C(=O)NCC2CCCO2)cc2c(=O)n3ccccc3nc2n1Cc1ccccc1 (stereo unspecified),-18,-14,-14,0,-3,51*
CCCC(=O)N1CCN(c2ccc(NC(=O)c3cc4ccccc4o3)cc2Cl)CC1,61*,84*,-15,18,60*,91*
O=C(COC(=O)c1ccccc1-c1ccccc1[N+](=O)[O-])c1ccccc1,18,56*,-6,10,0,30
Cc1cc2nc(-c3ccc(C#N)cc3)c(Cc3cccc(F)c3)n2c(C)c1Br,nt,3,nt,-2,nt,nt
CN(C)c1ccc(CC(=O)N2CCCCC2c2cc(C(=O)Nc3cccc(C#N)c3)no2)cc1 (stereo unspecified),nt,7,nt,10,nt,nt
Cc1cc(OCc2ccc(C(=O)n3cccn3)o2)ccc1Cl,-9,4,9,5,-4,23
CCCOc1ccc(C(=O)Nc2cc(S(=O)(=O)N3CCOCC3)ccc2N2CCN(CC)CC2)cc1OC,nt,-17,nt,10,nt,nt
COc1ccc(Cc2noc(=O)[nH]2)cc1,nt,-14,nt,0,nt,nt
COc1ccccc1C(=O)Nc1cccc2cccnc12,-19,-8,-2,-1,-3,73*

# Assay outcomes as filed in PubChem BioAssay.
